Compound activity from PubChem.
Rows were chosen to be rich in hits. Some 3% of all compounds tested hit in one or more screens of this group.
HTR1A agonist: agonists of human 5-HT1a serotonin receptor; P08908; CHO 5-HT1a Ga15 NFAT-bla reporter, FRET ratio; 0% basal, 100% maximal reference agonist; activation, % at 10 µM; 65,000 tested, 0.56% active; AID 567;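 active = activation above the screen-wide mean activation plus 3 SD, cut at about 19% in these data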;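 also: 0% = DMSO wells and 100% = 5-CT at EC100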
5HT1a antag: 5-HT1a (human) receptor antagonism; inhibition, % at 10 µM; CHO 5-HT1a Ga15 NFAT-bla reporter, antagonist mode; 62,000 tested, 0.68% active;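 active = inhibition above the mean of all tested compounds plus 3 SD, cut at about 43% in these data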;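 also: receptor stimulated by 5-CT agonist at 100 nM near EC80; beta-lactamase reporter measured by ratiometric fluorescence of a cleavable substrate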
S1P1 ag-PAM: agonists and agonism potentiators of human S1P1 receptor | 56,000 tested, 0.57% active | AID 449 | P21453 | S1P1 CRE-bla cells, forskolin, beta-lactamase FRET, potentiator mode; S1P1 agonist co-added at EC20, 2 nM; 100% = saturating reference agonist, 0% = basal | activation, % at 9.5 µM;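 active = activation above a cutoff set at the mean activation of all tested compounds plus 3 SD, cut at about 54% in these data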;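 also: forskolin at 4 µM as EC80 and the EC20 agonist is SEW2871; 100% = SEW2871 at its EC100 plus forskolin at EC80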
Target sequence (P21453 whole entry, looked up): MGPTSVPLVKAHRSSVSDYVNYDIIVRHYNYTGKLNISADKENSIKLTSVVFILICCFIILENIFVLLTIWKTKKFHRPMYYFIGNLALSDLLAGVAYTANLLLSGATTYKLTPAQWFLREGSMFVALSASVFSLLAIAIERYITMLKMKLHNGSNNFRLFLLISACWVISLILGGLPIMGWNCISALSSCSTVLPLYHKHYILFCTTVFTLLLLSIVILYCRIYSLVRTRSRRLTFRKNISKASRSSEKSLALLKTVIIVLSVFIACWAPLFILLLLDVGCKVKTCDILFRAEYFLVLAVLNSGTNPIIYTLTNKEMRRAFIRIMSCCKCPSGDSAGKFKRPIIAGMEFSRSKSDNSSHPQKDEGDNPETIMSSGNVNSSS
5HT1E antag: blocks the human 5-HT1E serotonin receptor | CHO 5-HT1E Ga15 NFAT-bla reporter, FRET, antagonist | 65,000 tested, 0.99% active | inhibition, % at 6 µM | P28566;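 active = inhibition above a set limit, the mean inhibition across every tested compound plus 3 SD, cut at about 29% in these data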;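 also: signal is the 460 over 535 nm emission ratio of beta-lactamase substrate; 0% = agonist plus DMSO wells and 100% = wells without agonist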
HTR1E agonist: activates the human 5-HT1E serotonin receptor; activation, % at 6 µM; CHO 5-HT1E Ga15 NFAT-bla reporter, FRET; 0% DMSO wells, 100% control agonist wells; 65,000 tested, 0.69% active; P28566;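 active = activation above a set limit, the screen-wide mean activation plus 3 SD, cut at about 8.5% in these data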;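 also: 100% = positive control agonist at 1 µM giving full maximal response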
S1P3 ag: agonists of human S1P3 receptor; Q99500; S1P3 NFAT-BLA reporter cells, agonism, FRET ratio; relative to 1 µM S1P, basal subtracted; activation, % at 4.5 µM; 60,000 tested, 0.1% active; AID 373;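 active = activation above the screen-wide mean plus 3 SD, cut at about 4.5% in these data, passing the limit was not always enough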
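Measure – % activation relative to 1 µM S1P (100%), per plate · System – stable CHO line with human S1P3, Gα16, NFAT-BLA reporter · Timing – cells plated overnight, compound 4 h 37 °C, substrate 2 h RT · Technique – fluorescent BLA substrate, ex 405 nm, em 460/535 nm ratio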
* = called active by the depositor; nt = no result shown.

SMILES	HTR1A agonist	5HT1a antag	S1P1 ag-PAM	5HT1E antag	HTR1E agonist	S1P3 ag
CCOC(=O)N1CCC(N2C(=O)c3ccccc3C2Nc2cc(C(=O)OC)cc(C(=O)OC)c2)CC1 (centres undefined)	0	29	-14	6	0	-1
O=C(Oc1ccc(-c2nnco2)cc1)N(c1ccccc1)c1ccccc1	-2	3	nt	1	0	16*
COc1ccc(Cl)cc1-c1nc(-c2ccc(NC(=O)c3ccncc3)cc2)no1	-2	-8	26	0	0	0
O=C(CN1C(=O)NC2(CCCCCC2)C1=O)N1CCC(Cc2ccccc2)CC1	-2	-18	19	1	0	-1
O=S1(=O)C=C(Sc2nc3cc(Cl)ccc3o2)c2ccccc21	-4	94*	80*	80*	-1	-1
COc1ccc(N2CCN(c3oc(COc4ccccc4Cl)nc3C#N)CC2)cc1	-4	50*	nt	2	0	nt
CSc1nnc(C2CCCN2)n1C (centres undefined)	1	2	nt	-1	0	nt
O=C(Cc1cccs1)Nc1nc2ccccc2s1	64*	18	5	-8	1	-1
CCCCSc1nnc([C@@H](NC(=O)OC(C)(C)C)C(C)C)o1	1	1	-9	-1	1	0
CCOC(=O)c1oc2ccccc2c1NC(=O)c1cc(OC)cc(OC)c1	-4	20	-83	15	112*	1
OCCN(CCO)c1ncnc2c1sc1nc(N3CCOCC3)c3c(c12)CCCC3	6	nt	-73	31*	1	1
Cc1ccc(-c2nn(C)c(=O)c3ccccc23)cc1S(=O)(=O)NCCO	-2	6	nt	29*	0	-1
Clc1ccccc1OCCCCN1CCCC1	-1	17	-30	4	15*	-1
Cc1cccc(N2CCN(CCNC(=O)c3cc4c(s3)CS(=O)(=O)C4)CC2)c1C	37*	42	nt	-5	13*	nt
O=S(=O)(Nc1cccc2cccnc12)c1ccc(S(=O)(=O)N2CCCC2)cc1	-1	30	23	32*	-1	0
O=S(=O)(C/C(=C/CO)S(=O)(=O)c1ccccc1)c1ccccc1	-1	92*	82*	106*	0	-2
COc1ccc(CNc2nc3ccccc3n2CCN2CCCCC2)c(OC)c1	1	44*	-25	-2	0	-2
CCOC(=O)c1c(C)oc2c1c(C=NCC1CCCO1)c(O)c1ccccc12 (centres undefined)	-3	64*	1	31*	0	-1
CN(C)c1cc(-c2ccccc2)nc(N)n1	2	0	-10	-8	1	0
c1cncc(-c2nc3cc(Cc4ccc5oc(-c6cccnc6)nc5c4)ccc3o2)c1	0	5	3	1	0	-1
Cc1nc(C)c(C(=O)C2=C(O)C(=O)N(CCCN(C)C)C2c2ccco2)s1 (centres undefined)	2	2	-1	5	-1	0
CCOC(=O)Cn1c(C)nc2ccccc21	1	-10	nt	0	0	-1
CC(C)CC(c1nnnn1CC1CCCO1)N1CCN(c2nc3ccccc3s2)CC1 (centres undefined)	-5	3	-19	-10	0	0
COc1ccccc1C(=O)NC(=Nc1nc2ccccc2o1)NC(=O)c1ccccc1OC	0	nt	-15	41*	0	-2
CCOC(=O)/C(C(C)=O)=C1\OC(=O)c2ccccc21	0	-13	-8	-2	0	0
SMILES	HTR1A agonist	5HT1a antag	S1P1 ag-PAM	5HT1E antag	HTR1E agonist	S1P3 ag
COc1ccc(OC)c(C2=Nn3c(nnc3-c3cccc(OC(C)C)c3)SC2)c1	3	14	-8	38*	0	0
N#Cc1nc(COc2ccc(Cl)cc2)oc1N1CCCCCC1	-2	28	nt	15	0	-1
CC(=O)Nc1ccc2nc(-c3cccnc3)[nH]c2c1	-2	-6	nt	-5	17*	nt
N#Cc1cnn(-c2ccccc2)c1N	0	6	nt	0	0	nt
COc1ccccc1-n1nnnc1SCc1ccccc1	0	10	-7	12	-1	-1
CCOC(=O)C1=C(C)Nc2ncnn2C1c1cc(Br)ccc1F (centres undefined)	-3	-4	-9	3	-1	0
COc1ccc2[nH]c3c(c2c1)CN(C)CC3	102*	7	15	29*	1	-1
NC(=O)CSc1nnc(C2CC2)n1Cc1ccccc1	-1	0	6	2	0	0
CCOC(=O)CS(=O)(=O)c1nc(-c2ccc(F)cc2)cc(C(F)(F)F)n1	-10	102*	-34	82*	3	-2
COc1ccc(CCn2c(C)cc(C(=O)CSc3nnnn3C)c2C)cc1	3	1	7	6	-1	14*
COc1ccc(CC(=O)Nc2c3c(nn2-c2cccc(C)c2C)CS(=O)C3)cc1 (centres undefined)	1	0	2	0	19*	1
FC(F)(F)c1cccc(N2Cc3ccccc3C2)c1	-1	6	10	-10	11*	0
COc1ccc(C(C(=O)OC(C)CN(C)C)c2ccccc2)cc1 (centres undefined)	-2	-5	-8	2	-1	0
COc1ccc(Cl)cc1NC(=O)CCN1CCN(c2ccccc2C)CC1	2	9	nt	-6	1	nt
O=C(NCCCN1CCN(c2ccc(F)cc2)CC1)c1cccc(N2CCCC2=O)c1	-2	71*	12	13	0	-1
COCc1cc(C)nc(SCC(=O)Nc2cccc3cccnc23)c1C#N	6	1	-18	42*	0	1
O=C1c2[nH]nc(-c3ccccc3O)c2C(c2ccccc2F)N1Cc1ccco1 (centres undefined)	5	43*	12	-2	0	-1
COc1ccc(OC)c(C2C(C(C)=O)=C(O)C(=O)N2c2ccc(O)cc2)c1 (centres undefined)	1	-6	1	-116	0	-1
Cc1ccc2c(CC(=O)N3CCN(S(=O)(=O)c4ccc5c(c4)OCCO5)CC3)coc2c1	-1	-14	24	-10	0	1
CCOC(=O)C1CCN(C(=O)c2cc(S(=O)(=O)N3CCOCC3)c(Cl)cc2Cl)CC1	2	8	-9	-4	0	0
CCOC(=O)N1CCC(Nc2c(-c3ccc(C)c(C)c3)c(=O)c2=O)CC1	-3	3	20	1	0	1
